ChEMBL document CHEMBL3217724, “Synthesis and evaluation of a series of benzothiophene acrylonitrile analogs as anticancer agents” (Medchemcomm, 2013)
The source made the active and inactive calls. No cut-off for these calls is given here.

Tests used:
PC-3 [1] = test: Growth inhibition of human PC3 cells after 72 hrs by Alamar Blue assay; format: functional; conditions: PC-3, 72 h
Procedure, shortened: (§1)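 PC3 prostate cancer cells and docetaxel-resistant PC3-DR cells were exposed to drug for 72 hours in 96-well format. Viability was read with AlamarBlue dye and GI50 derived. Resistance is the GI50 in PC3-DR over the GI50 in parental PC3.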

LLC-PK1 [2] = test: Growth inhibition of pig LLC-PK1 cells expressing MDR1 by Alamar Blue assay; format: functional; conditions: Sus scrofa
Procedure, shortened: (§2)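 Porcine epithelial L-MDR1 (P-gp expressing) cells and their non-expressing parent line were exposed to compound for 72 h. Viability was read with AlamarBlue dye and GI50 derived. P-gp expression was verified by Western blot with β-actin as loading control. The resistance ratio compares GI50 in MDR1 versus parent cells.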

PC-3 [3] = test: Resistance factor, ratio of GI50 for P-gp expressing docetaxel-resistant human PC3 cells to GI50 for human PC3 cells; format: functional; procedure, shortened: as §1
OVCAR-8 = test: Resistance factor, ratio of GI50 for P-gp expressing NCI-ADR-RES cells to GI50 for human OVCAR8 cells; format: functional
Procedure, shortened: (§3)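 Cell viability was read with AlamarBlue dye in 96-well format and GI50 values derived, to assess P-gp effects. Cells were P-gp-expressing NCI/ADR-Res ovarian cancer cells and L-MDR1 porcine epithelial cells, each with its non-expressing parent line. P-gp expression was confirmed by Western blot with β-actin as loading control. Resistance is the GI50 in the P-gp line over the GI50 in the parent line.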

[4] = Growth inhibition of P-gp expressing human NCI-ADR-RES cells by Alamar Blue assay; format: functional
Procedure, shortened: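 72-h cytotoxicity in 96-well plates with AlamarBlue viability dye, giving GI50. Line 1 uses docetaxel-resistant PC3 prostate cells (PC3-DR), and line 2 uses NCI/ADR-Res ovarian cells. P-gp expression in both was confirmed by Western blot, with β-actin as the loading control.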

[5] = Growth inhibition of human OVCAR8 cells by Alamar Blue assay; format: functional; conditions: OVCAR-8; procedure, shortened: as §3
LLC-PK1 [6] = test: Resistance factor, ratio of GI50 for pig LLC-PK1 cells expressing MDR1 to GI50 for pig LLC-PK1 cells; design: species or system Sus scrofa; procedure, shortened: as §2
PC-3 [7] = test: Induction of beta tubulin stabilization in human PC3 cells at 10 nM after 24 hrs by DAPI-staining based immunofluorescence assay; format: cell-based
Procedure, shortened: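 PC3 cells were treated for 24 hours with the test agent at 1, 10 or 100 nM, or with 10 nM docetaxel or vinblastine as stabilizing and destabilizing references. Cells were immunostained for beta-tubulin (green) with DAPI nuclear counterstain (blue) and the microtubule staining pattern imaged.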

[8] = Growth inhibition of pig LLC-PK1 cells by Alamar Blue assay; format: cell-based, Sus scrofa; procedure, shortened: as §3
PC-3 [9] = test: cells; conditions: Homo sapiens, PC-3, 72 h
PC-3 [10] = test: Growth inhibition of human PC3 cells; format: functional
Procedure, shortened: (§4)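 NCI 60-human-cancer-cell-line panel, five-dose screen after a preliminary screen. GI50 is the molar concentration giving 50% growth inhibition.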

KM12 = test: Growth inhibition of human KM12 cells; format: functional; procedure, shortened: as §4
A549 = test: Growth inhibition of human A549 cells; format: functional; procedure, shortened: as §4
[11] = Growth inhibition of human UACC257 cells; format: functional; conditions: UACC-257
Procedure, shortened: (§5)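 NCI 60-cell-line panel, five-dose screen; GI50 is the molar concentration giving 50% growth inhibition.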

[12] = Growth inhibition of human HCT15 cells; format: functional; conditions: HCT-15; procedure, shortened: as §4
[13] = Growth inhibition of human LOXIMVI cells; format: functional; conditions: LOX IMVI; procedure, shortened: as §4
[14] = Growth inhibition of human Hs578T cells; format: functional; conditions: Hs-578T; procedure, shortened: as §4
[15] = Growth inhibition of human SF539 cells; format: functional; conditions: SF-539; procedure, shortened: as §4
HL-60(TB) = test: Growth inhibition of human HL-60(TB) cells; format: functional; procedure, shortened: as §4
HOP-62 = test: Growth inhibition of human HOP62 cells; format: functional; procedure, shortened: as §4
DU-145 = test: Growth inhibition of human DU145 cells; format: functional; procedure, shortened: as §4
NCI-H23 = test: Growth inhibition of human NCI-H23 cells; format: functional; procedure, shortened: as §4
SK-OV-3 = test: Growth inhibition of human SKOV3 cells; format: functional; procedure, shortened: as §5
K562 = test: Growth inhibition of human K562 cells; format: functional; procedure, shortened: as §4
U-251 = test: Growth inhibition of human U251 cells; format: functional; procedure, shortened: as §5
[16] = Growth inhibition of human UACC62 cells; format: functional; conditions: UACC-62; procedure, shortened: as §5
[17] = Growth inhibition of human OVCAR8 cells; format: functional; conditions: OVCAR-8; procedure, shortened: as §4
SK-MEL-28 = test: Growth inhibition of human SK-MEL-28 cells; format: functional; procedure, shortened: as §4
[18] = Growth inhibition of human MOLT4 cells; format: functional; conditions: MOLT-4; procedure, shortened: as §4
SK-MEL-5 = test: Growth inhibition of human SK-MEL-5 cells; format: functional; procedure, shortened: as §4
MCF7 = test: Growth inhibition of human MCF7 cells; format: functional; procedure, shortened: as §4
[19] = Growth inhibition of human HOP92 cells; format: functional; conditions: HOP-92; procedure, shortened: as §4
[20] = Growth inhibition of human OVCAR5 cells; format: functional; conditions: OVCAR-5; procedure, shortened: as §4
SK-MEL-2 = test: Growth inhibition of human SK-MEL-2 cells; format: functional; procedure, shortened: as §4
[21] = Growth inhibition of human UO31 cells; format: functional; conditions: UO-31; procedure, shortened: as §5
SR = test: Growth inhibition of human SR cells; format: functional; procedure, shortened: as §5
CCRF-CEM = test: Growth inhibition of human CCRF-CEM cells; format: functional; procedure, shortened: as §4
T47D = test: Growth inhibition of human T47D cells; format: functional; procedure, shortened: as §5
[22] = Growth inhibition of human OVCAR3 cells; format: functional; conditions: OVCAR-3; procedure, shortened: as §4
MDA-MB-435 = test: Growth inhibition of human MDA-MB-435 cells; format: functional; procedure, shortened: as §4
MDA-MB-468 = test: Growth inhibition of human MDA-MB-468 cells; format: functional; procedure, shortened: as §4
M14 = test: Growth inhibition of human M14 cells; format: functional; procedure, shortened: as §4
SN12C = test: Growth inhibition of human SN12C cells; format: functional; procedure, shortened: as §5
TK-10 = test: Growth inhibition of human TK10 cells; format: functional; procedure, shortened: as §5
NCI-H226 = test: Growth inhibition of human NCI-H226 cells; format: functional; procedure, shortened: as §4
NCI-H460 = test: Growth inhibition of human NCI-H460 cells; format: functional; procedure, shortened: as §4
CAKI-1 = test: Growth inhibition of human Caki1 cells; format: functional; procedure, shortened: as §4
[23] = Growth inhibition of human NCI-ADR-RES cells; format: functional; procedure, shortened: as §4
RPMI-8226 = test: Growth inhibition of human RPMI8226 cells; format: functional; procedure, shortened: as §4
NCI-H322M = test: Growth inhibition of human NCI-H322M cells; format: functional; procedure, shortened: as §4
SF-268 = test: Growth inhibition of human SF268 cells; format: functional; procedure, shortened: as §4
SW-620 = test: Growth inhibition of human SW620 cells; format: functional; procedure, shortened: as §5
[24] = Growth inhibition of human HCC2998 cells; format: functional; conditions: HCC 2998; procedure, shortened: as §4
MDA-MB-231 = test: Growth inhibition of human MDA-MB-231 cells; format: functional; procedure, shortened: as §4
[25] = Growth inhibition of human BT549 cells; format: functional; conditions: BT-549; procedure, shortened: as §4
A498 = test: Growth inhibition of human A498 cells; format: functional; procedure, shortened: as §4
SNB-75 = test: Growth inhibition of human SNB75 cells; format: functional; procedure, shortened: as §5
HCT-116 = test: Growth inhibition of human HCT116 cells; format: functional; procedure, shortened: as §4
[26] = Growth inhibition of human RXF393 cells; format: functional; conditions: RXF 393; procedure, shortened: as §4
IGROV-1 = test: Growth inhibition of human IGROV1 cells; format: functional; procedure, shortened: as §4
786-0 = test: Growth inhibition of human 786-0 cells; format: functional; procedure, shortened: as §4
COLO 205 = test: Growth inhibition of human COLO205 cells; format: functional; procedure, shortened: as §4
ACHN = test: Growth inhibition of human ACHN cells; format: functional; procedure, shortened: as §4
[27] = Growth inhibition of human OVCAR4 cells; format: functional; conditions: OVCAR-4; procedure, shortened: as §4
Malme-3M = test: Growth inhibition of human MALME-3M cells; format: functional; procedure, shortened: as §4
HT-29 = test: Growth inhibition of human HT-29 cells; format: functional; procedure, shortened: as §4
SNB-19 = test: Growth inhibition of human SNB19 cells; format: functional; procedure, shortened: as §5

For `CC(=O)O[C@@]12CO[C@@H]1C[C@H](O)[C@@]1(C)C(=O)[C@H](O)C3=C(C)[C@@H](OC(=O)[C@H](O)[C@@H](NC(=O)OC(C)(C)C)c4ccccc4)C[C@@](O)([C@@H](OC(=O)c4ccccc4)[C@H]21)C3(C)C.O.O.O` [DOCETAXEL], the GI50 (PC-3 [1]) was 2.5 nM, the GI50 (LLC-PK1 [2]) was 107 nM and the RatioGI50 (PC-3 [3]) was 22. The RatioGI50 (OVCAR-8) was 392, the GI50 [4] was 196 nM and the GI50 [5] was 0.5 nM. The RatioGI50 (LLC-PK1 [6]) was 627, the Activity (PC-3 [7]) was “Active” and the GI50 [8] was 0.17 nM. The GI50 (PC-3 [9]) was 54 nM.
Compound `COc1cc(/C(C#N)=C\c2cc3ccccc3s2)cc(OC)c1OC` has a GI50 (PC-3 [10]) of less than 10 nM, a GI50 (KM12) of less than 10 nM and a GI50 (A549) of less than 10 nM. It also gave a GI50 [11] greater than 100 nM, a GI50 [12] of less than 10 nM and a GI50 [13] of less than 10 nM. It also gave a GI50 [14] of less than 10 nM, a GI50 [15] of less than 10 nM and a GI50 (HL-60(TB)) of less than 10 nM. The GI50 (HOP-62) was less than 10 nM, the GI50 (DU-145) was less than 10 nM and the GI50 (NCI-H23) was less than 10 nM. For the same compound, the GI50 (SK-OV-3) was less than 10 nM, the GI50 (K562) was less than 10 nM and the GI50 (U-251) was less than 10 nM. It also gave a GI50 [16] of less than 10 nM, a GI50 [17] of less than 10 nM and a GI50 (SK-MEL-28) of less than 10 nM. It also gave a GI50 [18] of less than 10 nM, a GI50 (SK-MEL-5) of less than 10 nM and a GI50 (MCF7) of less than 10 nM. For the same compound, the GI50 [19] was less than 10 nM, the GI50 [20] was less than 10 nM and the GI50 (SK-MEL-2) was less than 10 nM. For the same compound, the GI50 [21] was less than 10 nM, the GI50 (SR) was less than 10 nM and the GI50 (CCRF-CEM) was less than 10 nM. The GI50 (T47D) was greater than 100 nM, the GI50 [22] was less than 10 nM and the GI50 (MDA-MB-435) was less than 10 nM. For the same compound, the GI50 (MDA-MB-468) was less than 10 nM, the GI50 (M14) was less than 10 nM and the GI50 (SN12C) was less than 10 nM. The GI50 (TK-10) was greater than 100 nM, the GI50 (NCI-H226) was 17.9 nM and the GI50 (NCI-H460) was less than 10 nM. For the same compound, the GI50 (CAKI-1) was 37.8 nM, the GI50 [23] was less than 10 nM and the GI50 (RPMI-8226) was less than 10 nM. It also gave a GI50 (NCI-H322M) of 18.3 nM, a GI50 (SF-268) of less than 10 nM and a GI50 (SW-620) of less than 10 nM. The GI50 [24] was 19.2 nM, the GI50 (MDA-MB-231) was less than 10 nM and the GI50 [25] was less than 10 nM. The GI50 (A498) was less than 10 nM, the GI50 (SNB-75) was less than 10 nM and the GI50 (HCT-116) was less than 10 nM. The GI50 [26] was less than 10 nM, the GI50 (IGROV-1) was less than 10 nM and the GI50 (786-0) was less than 10 nM. For the same compound, the GI50 (COLO 205) was less than 10 nM, the GI50 (ACHN) was less than 10 nM and the GI50 [27] was less than 10 nM. The GI50 (Malme-3M) was less than 10 nM, the GI50 (HT-29) was less than 10 nM and the GI50 (SNB-19) was 39.1 nM.
